A selection: hits, their analogues and other compounds. The true share with any hit is near 2.2%.
FLuc inh counter: inhibits firefly luciferase, flagging false hits in luciferase inhibition screens; P08659; ATPLite firefly luciferase biochemical luminescence, 10 min; inhibition, % at 10 µM; hit rate 1.5% among 200,000;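 active means inhibition above about 50% when tested at 10 µM, limit read from the data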
Target sequence (P08659 whole entry, looked up): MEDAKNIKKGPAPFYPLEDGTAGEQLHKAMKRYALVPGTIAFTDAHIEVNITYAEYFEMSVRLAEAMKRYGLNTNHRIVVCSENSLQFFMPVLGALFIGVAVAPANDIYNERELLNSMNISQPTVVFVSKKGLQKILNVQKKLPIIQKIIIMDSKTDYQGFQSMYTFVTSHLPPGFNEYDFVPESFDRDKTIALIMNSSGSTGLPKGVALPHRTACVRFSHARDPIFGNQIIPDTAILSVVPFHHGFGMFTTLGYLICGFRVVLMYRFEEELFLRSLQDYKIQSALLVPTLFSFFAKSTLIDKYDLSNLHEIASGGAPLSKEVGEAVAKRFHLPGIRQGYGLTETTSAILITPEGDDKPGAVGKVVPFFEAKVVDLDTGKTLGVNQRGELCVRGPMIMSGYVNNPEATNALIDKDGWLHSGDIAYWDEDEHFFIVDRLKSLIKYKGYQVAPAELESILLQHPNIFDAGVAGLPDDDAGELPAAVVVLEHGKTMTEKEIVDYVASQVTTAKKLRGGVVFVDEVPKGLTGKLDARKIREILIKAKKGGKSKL
HSP90 refold inh: HSP90 refolding inhibition in rabbit reticulocyte lysate | luciferase refolding luminescence, 3 h | inhibition, % at 5.6 µM | hit rate 0.91% among 290,000 | AID 1789;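 active means inhibition above the screen-wide mean plus 3 SD, computed separately per campaign, cut at about 16% in these data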;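 further: 0% = DMSO wells and 100% = 60 µM geldanamycin wells; inhibitors lower the luminescence because luciferase stays unfolded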
C8 TRAIL sens: caspase-8 TRAIL sensitization | NB7+C8 cells + TRAIL, ATPlite viability luminescence | hit rate 1% among 360,000 | inhibition (viability loss, TRAIL sensitization), % at 10 µM;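 active means compounds causing at least 50% loss of cell viability in the single-dose screen, relative to plate controls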
FLuc act counter: firefly luciferase counter-screen for stimulation assays; ATPlite luciferase biochemical, luminescence, 10 min; 0 = ATP-free wells, 1 = DMSO control; activation factor at 10 µM; 200,000 tested, under 10 active; AID 1027;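 active means luciferase activation factor, scaled between plate controls, of at least 2 with compound at 10 µM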
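Assay system: Luciferase/luciferin detection reagent, cell-free biochemical luciferase assay / Read-out: luciferase activation / Benchmarks: No-ATP low control, compound-free enzyme-plus-ATP high control / Medium: PBS buffer for ATP / Detection: luminescence measurement of luciferase light output / Schedule: 10 min at ambient temperature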
PPC-1+TRAIL kill: kills PPC-1 cancer cells in the presence of TRAIL; PPC-1 cells + TRAIL, ATPLite viability luminescence; cell killing (% activity), % at 4 µM or 5 µM; hit rate 0.41% among 220,000; AID 1443;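 active means cell killing above 50% in the first pass at 4 µM, then a duplicate retest at 5 µM averaging 50% or more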;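 further: plate controls were cells with TRAIL plus DMSO for no effect and medium-only wells lacking cells for full effect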
STAT3 inh: STAT3 signaling inhibition; U3A cells, IL-6 STAT3-luciferase reporter, luminescence; host cell line lacks STAT1; inhibition, % at 5.5 µM; hit rate 0.89% among 190,000;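 active means inhibition above the mean inhibition across all screened compounds plus 3 SD, cut at about 44% in these data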;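 further: 0% = DMSO only wells and 100% = 100 µM nifuroxazide control wells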
HSP90 confirm: HSP90 inhibition, confirmation assay; AID 1846; rabbit reticulocyte lysate, luciferase refolding luminescence, 3 h; shares compounds with HSP90 refold inh; hit rate 64% among 2,300; inhibition, % at 5.9 µM; in the data active means inhibition above about 18%;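 further: 0% = vehicle wells and 100% = reference inhibitor wells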
FLuc counter: firefly luciferase inhibition, HSP90 counter-screen | shares compounds with HSP90 refold inh | purified native firefly luciferase, luminescence | inhibition, % at 5.9 µM | hit rate 48% among 2,300 | AID 1847;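 active means inhibition above the mean inhibition of all tested sample wells plus 3 SD, cut at about 10% in these data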;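 further: 0% = DMSO with luciferase and 100% = wells lacking luciferase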
* marks the source's active call; other numbers are inactive results; nt = no result given; ! = not active in a repeat.

SMILES | FLuc inh counter | HSP90 refold inh | C8 TRAIL sens | FLuc act counter | PPC-1+TRAIL kill | STAT3 inh | HSP90 confirm | FLuc counter
CCOc1ccc(C(=O)Nc2nc(C)c(C(=O)OC)s2)cc1 | nt | 7.0 | 15.1 | nt | 12.4 | nt | nt | nt
COc1ccc(CN(C(C)=O)c2ccccc2C(=O)O)cc1 | nt | 3.3 | -4.0 | nt | 6.3 | nt | nt | nt
CCc1ccccc1NCC(=O)Nc1ccccc1C(=O)OC | -3.7 | 1.3 | -1.2 | 1 | 7.3 | 4.7 | nt | nt
O=C(NC1=NCCS1)C1COc2ccccc2O1 (stereo unspecified) | 76.5* | 78.7* | 42.5 | 0.2 | 28.8 | 98.8* | 92.1* | 81.0*
O=C(N/N=C/c1ccco1)c1ccncc1 | 0.7 | 1.4 | -4.2 | 1 | -2.2 | 11.6 | nt | nt
O=C(Nc1ccc2c(c1)OCCO2)c1ccc(Cl)cc1 | nt | 18.9* | 59.0* | nt | nt | nt | 24.9* | 15.3*
CCN(C(=O)Cn1c(=O)oc2ccccc21)c1ccc(C)c(C)c1 | nt | -0.2 | -15.2 | nt | nt | nt | nt | nt
Cc1cc(C(=O)Cn2nc(C(=O)O)c3ccccc3c2=O)c(C)n1CC(F)(F)F | 32.6 | 25.8* | -3.3 | 0.7 | -3.0 | -10.7 | 44.5* | -21.7
COc1ccc(C(=O)NNC(=S)NC(=O)c2ccc(OC)cc2)cc1 | nt | -4.4 | 11.2 | nt | nt | nt | nt | nt
O=C1CCN(c2ccc([N+](=O)[O-])cc2F)CC1 | -2.0 | 34.5* | -5.9 | 1 | 17.6 | 16.1 | -4.8 | -8.5
CCC(C)CN1C(=O)CN(S(C)(=O)=O)CC1(C)C(=O)NCc1ccccc1 (stereo unspecified) | nt | nt | -6.2 | nt | nt | nt | nt | nt
CC1(C)N([O-])C2=C(CCCC2)[N+]1=O | 0.6 | 0.0 | -1.0 | 1 | 18.0 | -7.4 | nt | nt
O=C(O)c1ccc(COc2ccccc2/C=C2\NC(=O)N(Cc3ccccc3)C2=O)cc1 | -4.7 | 1.0 | -3.1 | 1 | 3.6 | -8.4 | nt | nt
CCc1ccc(/C=C2\SC(=S)N(CCCC(=O)Nc3ccccn3)C2=O)cc1 | 1.2 | 27.9* | 63.2* | 1 | 7.1 | 13.7 | 32.5* | -16.0
CC(=O)c1ccc(S(=O)(=O)N2CCN(C(=O)CSc3ccc(F)cc3)CC2)cc1 | nt | 24.2* | 7.4 | nt | nt | nt | -6.8 | -9.9
O=c1c2c(nc3n1CCCCC3)sc1c(O)c(Br)ccc12 | 80.6* | 23.2* | 35.0 | 0.2 | 43.2 | 29.9 | 35.3* | 36.8*
CC(=O)N(C)c1ccc(NC(=O)c2cnn(C)c2)cc1 | -2.0 | 1.4 | -1.3 | 1 | -4.5 | 0.3 | nt | nt
COc1ccc(-n2ncc3c(NCCCN4CCOCC4)ncnc32)cc1 | 15.1 | 27.8* | 6.5 | 0.8 | 11.2 | -6.1 | 31.8* | 32.1*
OCC1CCCN(C(=S)Nc2ccc(Oc3ccccc3)cc2)C1 (stereo unspecified) | 5.8 | -0.6 | 5.8 | 0.9 | 15.8 | -6.1 | nt | nt
Cn1c(=N)n(CC(=O)c2ccc(Br)s2)c2ccccc21 | -5.2 | 7.3 | 18.4 | 1.1 | 6.7 | -69.1 | nt | nt
Cn1ccnc1SCc1cn2cc(Br)ccc2n1 | 35.3 | 17.8* | 17.9 | 0.6 | 12.5 | 42.7 | 39.8* | 34.0*
Cc1ccc(CNC(=O)c2nnn(CC(=O)Nc3cccc(C)c3C)c2N)cc1 | nt | -2.0 | -19.9 | nt | nt | nt | nt | nt
O=C1OCCC1Sc1nnc(-c2ccc(Cl)cc2Cl)o1 (stereo unspecified) | nt | 33.1* | 28.7 | nt | 24.8 | nt | 66.9* | 57.3*
Cc1csc2c(N3CCN(C(=O)c4ccc(C(C)(C)C)cc4)CC3)ncnc12 | nt | 5.3 | -7.6 | nt | 15.9 | nt | nt | nt
COc1ccc(/C=C2\SC(=S)N(CCC(=O)Nc3ccc(C(=O)O)cc3)C2=O)cc1 | nt | -4.2 | 17.1 | nt | nt | nt | nt | nt
SMILES | FLuc inh counter | HSP90 refold inh | C8 TRAIL sens | FLuc act counter | PPC-1+TRAIL kill | STAT3 inh | HSP90 confirm | FLuc counter
Cc1cccc(Nc2nc(N)nc(CSc3nccc(C)n3)n2)c1 | -9.2 | -1.0 | -8.4 | 1.1 | -4.9 | 1.7 | nt | nt
COc1ccc(NC(=O)C(=O)Nc2cccc3cccnc23)cc1OC | nt | -5.9 | 16.9 | nt | nt | nt | nt | nt
O=C(Nc1cc(Cl)cc(Cl)c1)N[C@@H]1CC[C@@H](CCNS(=O)(=O)c2cccc(F)c2)O[C@@H]1CO | nt | nt | 13.4 | nt | nt | nt | nt | nt
C/C(=N\Nc1ccc(C(=O)O)cc1)c1ccc2c(c1)Nc1ccccc1S2 | nt | 24.2* | 14.0 | nt | 7.1 | nt | 28.3* | -28.7
COc1cc(Br)c(C(=O)c2nccc3cc(OC)c(OC)cc23)cc1OC | nt | 41.8* | 5.3 | nt | nt | nt | 19.1* | -3.1
CC(C)c1ccccc1OCC(=O)NCC(c1cccs1)N1CCOCC1 (stereo unspecified) | 0.6 | 23.9* | -8.0 | 1 | 19.3 | 10.9 | 0.0 | -5.4
CCOC(=O)c1csc(COc2ccc(OC)cc2)n1 | nt | 20.3* | 5.7 | nt | 9.6 | nt | 51.9* | -13.1
CCCOC(=O)Nc1ccc(N2CCCCC2)cc1 | 58.6* | 20.6* | 33.5 | 0.4 | 38.4 | 30.0 | 33.5* | 20.9*
CC(=O)c1c(C(=O)O)[nH]c(C(=O)O)c1C | 1.9 | 2.3 | -1.5 | 1 | -11.4 | -1.0 | nt | nt
COc1ccc(C(CC(=O)O)NC(C)=O)cc1OC (stereo unspecified) | 0.3 | 18.0* | 8.8 | 1 | 6.3 | 2.9 | 4.4 | -7.5
Cc1ccc(C(=O)O)cc1NC(=O)Nc1ccc2c(c1)OCO2 | 10.5 | 1.9 | 5.9 | 0.9 | 2.7 | -1.3 | nt | nt
CCn1c(C)cc(/C=C2/NC(=O)N(c3ccccc3)C2=O)c1C | 27.4 | 30.9* | -1.3 | 0.7 | 16.8 | 0.2 | 6.7 | -16.1
COc1cccc(/C=N/n2c(COc3ccccc3)n[nH]c2=S)c1 | nt | 0.1 | -12.4 | nt | nt | nt | nt | nt
Cc1ccc2nc(NC(=O)CCCC(=O)O)sc2c1 | 66.4* | 16.9* | 26.9 | 0.3 | 6.3 | 79.5* | 24.0* | -8.7
COc1cc2cc(C(=O)N3CCOCC3)cc(-c3ccc(C)cc3)c2cc1OC | nt | 50.1* | -17.6 | nt | nt | nt | 5.0 | 1.3
COc1ccccc1-c1nc(-c2ccc(Br)cc2)no1 | 15.0 | 1.8 | 19.0 | 0.8 | -1.1 | -37.5 | nt | nt
Cc1c(C(=O)O)cccc1-n1c(C)cc(/C=N/NC(=O)c2cc3ccccc3o2)c1C | 9.6 | 21.5* | 6.6 | 0.9 | 15.2 | 8.2 | 14.5 | -11.1
CN1CCN(c2ccc(NC(=O)c3ccc4ccccc4c3)cc2)CC1 | nt | 24.9* | 45.0 | nt | nt | nt | 30.9* | 28.5*
O=C(O)c1cccc(N/N=C/c2ccc(-c3ccccc3)cc2)c1 | 49.9 | 28.0* | 20.4 | 0.5 | 23.1 | 48.1* | 53.6* | 67.3*
COc1ccc2c(c1)Cc1sc(NC(C)=O)nc1-2 | 22.5 | 31.8* | -1.4 | 0.8 | -8.7 | 5.1 | 1.9 | -10.1
C=CCn1c(SCC(=O)NCCOC)nnc1-c1cc2c(s1)CCC(CC)C2 (stereo unspecified) | 29.7 | 52.1* | 12.6 | 0.7 | 14.2 | 3.5 | 1.7 | -11.8
O=c1oc2ccc(Cl)cc2nc1/C=C(\O)c1ccco1 | nt | 82.5* | 14.3 | nt | 11.9 | nt | 78.7* | -5.5
COc1ccc(-c2nc(CCl)cs2)cc1OC | 2.0 | -1.3 | -16.1 | 1 | -2.2 | -2.7 | nt | nt
CSc1nc(C)cc(SCCO)n1 | -8.0 | -1.1 | -12.8 | 1.1 | 6.6 | 9.5 | nt | nt
